From ChEMBL document CHEMBL1154127, “Oxidative burst inhibitory and cytotoxic indoloquinazoline and furoquinoline alkaloids from Oricia suaveolens” (J Nat Prod, 2008)
Calls of active or inactive are those of the source. No cut-off for these calls is given here.

Columns and labels:
Neutrophil [1] = assay: Immunomodulatory activity in polymorphoneutrophils assessed as inhibition of zymosan-activated oxidative burst by chemiluminescence assay; type: functional, cell-based
How it was run: (§1)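 Luminol-enhanced chemiluminescence on isolated neutrophils (1 × 10^7) in HBSS with Ca2+ and Mg2+. Cells preincubated 30 min with compounds at 3.1-50 µg/mL. Burst triggered with serum-opsonized zymosan (20 mg/mL as added), followed by luminol ([…] as added). Final volume adjusted to 0.2 mL with HBSS++, which also served as control. Read-out is IC50.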

A549 = assay: Cytotoxicity against human A549 cells by SRB assay; type: functional, cell-based
How it was run: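 A549 lung adenocarcinoma cells, freshly trypsinized, seeded at 1 × 10^4 cells per well. Compounds added from a DMSO-diluted stock. Cultured 3 days, then attached cells stained with sulforhodamine B and dye solubilized in DMSO. Absorbance read at 550 nm. IC50 is the concentration reducing cell growth by 50%. Cisplatin served as positive control.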

Neutrophil [2] = assay: Immunomodulatory activity in polymorphoneutrophils assessed as inhibition of luminol-induced oxidative burst by chemiluminescence assay; type: functional, cell-based; how it was run: as §1
[3] = Immunomodulatory activity in whole blood assessed as inhibition of luminol-induced oxidative burst by chemiluminescence assay; type: functional, tissue-based
How it was run: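 Whole blood diluted 1:200 in HBSS with Ca2+ and Mg2+, preincubated 30 min with compounds at 3.1-50 µg/mL. Then serum-opsonized zymosan (20 mg/mL as added) and luminol ([…] as added) were added, and the final volume brought to 0.2 mL with HBSS++. HBSS++ alone served as control. Luminol-enhanced chemiluminescence measured, giving IC50.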

Neutrophil [4] = assay: Immunomodulatory activity in polymorphoneutrophils assessed as inhibition of PMA-activated oxidative burst by chemiluminescence assay; type: functional, cell-based

Structure (SMILES) | Activity (Neutrophil [1]) | IC50 (A549) | IC50 (Neutrophil [2]) | IC50 [3] | Activity (Neutrophil [4])
COc1ccc2c(=O)n3c(nc2c1)-c1[nH]c2ccccc2c1CC3 | Dose-dependent effect | > 10 µM | 27.4 µM | 48.8 µM | inactive
COc1c2c(cc3nc4occc4c(OC)c13)OCO2 |  | 7.9 µM |  |  | 
COc1c2ccoc2nc2c(OC)c3c(cc12)OCO3 [FLINDERSIAMINE] |  | 8.9 µM |  |  | 
CC(C)Cc1ccc(C(C)C(=O)O)cc1 (stereo unspecified) [IBUPROFEN] |  |  | 12.1 µM | 54.3 µM | 
COc1cc2nc3occc3c(OC)c2cc1OC [KOKUSAGININE] | Dose-dependent effect |  | 61.8 µM | 74.9 µM | inactive
CC1(C)O[C@H]2CC(=O)OC[C@]23[C@H]2CC[C@@]4(C)[C@H](c5ccoc5)OC(=O)[C@H]5O[C@]54[C@]2(C)C(=O)C[C@@H]13 [LIMONIN] | Dose-dependent effect |  | 38.2 µM | 26.1 µM | inactive
COc1c2cc3c(cc2nc2occc12)OCO3 [MACULINE] |  | 9.5 µM |  |  | 
O=c1c2ccc(O)cc2nc2n1CCc1c-2[nH]c2ccccc12 [ORISUAVEOLINE A] |  | > 10 µM |  |  | 
COc1ccc2c(=O)n3c(nc2c1)-c1[nH]c2cc4c(cc2c1CC3)OCO4 [ORISUAVEOLINE B] | Dose-dependent effect |  | 22.4 µM | 31.8 µM | inactive
COc1c2cc3c(cc2nc2occc12)O[C@@H](C(C)(C)O)CO3 [QUINOSUAVEOLINE B] | Dose-dependent effect |  | 14.5 µM | 56.8 µM | inactive
COc1ccc2c(OC)c3ccoc3nc2c1OC [SKIMMIANINE] | Dose-dependent effect | > 10 µM | 35.5 µM | 51.3 µM | inactive
COc1c2ccoc2nc2c(O)c3c(c(CC=C(C)C)c12)OCO3 [TECLEAVERDOORNINE] | Dose-dependent effect |  | 21.2 µM | 54.4 µM | inactive
